ChEMBL document CHEMBL1132157 (J Med Chem, 1999)

What was measured:
[1] = biological target: T1, 5-hydroxytryptamine receptor 1D (Homo sapiens, UniProt P28221); experiment: Maximum stimulation of [35S]GTP-gamma-S, binding in CHO cells expressing human 5-HT-1d relative to 5-HT; assay type: functional, cell-based
Procedure, shortened: (§1)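 Membranes from thawed CHO cells with human 5-HT1D, prepared in ice-cold 20 mM Hepes/EDTA at pH 7.4, spun at 40000g. Assay buffer: 100 mM NaCl, 10 mM MgCl2, 0.1% ascorbate, 10 μM pargyline. GDP 100 μM plus drug, 20 min at 30 °C, then ice 15 min. Then 100 pM [35S]GTPγS, 30 min at 30 °C, filtration. Emax is taken as % of maximal 5-HT response; duplicates, 2–5 occasions.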

[2] = biological target: T1, 5-hydroxytryptamine receptor 1D; experiment: Binding affinity at human cloned 5-hydroxytryptamine 1D receptor stably expressed in CHO cells by [3H]5-HT displacement.; assay type: cell-based
Procedure, shortened: (§2)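 Membranes from thawed CHO cells with human 5-HT1B or 5-HT1D, washed in 50 mM Tris-HCl pH 7.7, preincubated 10 min at 37 °C to remove endogenous 5-HT. Buffer holds 0.1% ascorbate, 10 μM pargyline and 4 mM CaCl2. Uses 2.0 nM [3H]5-HT, 30 min at 37 °C; 10 μM 5-HT defines nonspecific binding. Filtration; IC50 by nonlinear regression; duplicates, 2–5 occasions.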

[3] = biological target: T2, 5-hydroxytryptamine receptor 1B (Homo sapiens, UniProt P28222); experiment: Binding affinity at cloned human 5-hydroxytryptamine 1B receptor stably expressed in CHO cells by [3H]5-HT displacement.; assay type: cell-based
[4] = Ratio of IC50 for human 5-HT1B to human 5-HT1D receptors
[5] = biological target: T1, 5-hydroxytryptamine receptor 1D; experiment: Agonist-induced [35S]- GTPgammaS binding in CHO cells stably transfected with 5-hydroxytryptamine 1D receptor; assay type: cell-based; procedure, shortened: as §1
[6] = biological target: T1, 5-hydroxytryptamine receptor 1D; experiment: Displacement of [3H]5-HT binding to cloned human 5-hydroxytryptamine 1D receptor stably expressed in CHO cells; assay type: cell-based; procedure, shortened: as §2
[7] = biological target: T2, 5-hydroxytryptamine receptor 1B; experiment: Displacement of [3H]5-HT binding to cloned 5-hydroxytryptamine 1B receptor stably expressed in CHO cells; assay type: cell-based; procedure, shortened: as §2

T2 sequence (P28222 whole entry): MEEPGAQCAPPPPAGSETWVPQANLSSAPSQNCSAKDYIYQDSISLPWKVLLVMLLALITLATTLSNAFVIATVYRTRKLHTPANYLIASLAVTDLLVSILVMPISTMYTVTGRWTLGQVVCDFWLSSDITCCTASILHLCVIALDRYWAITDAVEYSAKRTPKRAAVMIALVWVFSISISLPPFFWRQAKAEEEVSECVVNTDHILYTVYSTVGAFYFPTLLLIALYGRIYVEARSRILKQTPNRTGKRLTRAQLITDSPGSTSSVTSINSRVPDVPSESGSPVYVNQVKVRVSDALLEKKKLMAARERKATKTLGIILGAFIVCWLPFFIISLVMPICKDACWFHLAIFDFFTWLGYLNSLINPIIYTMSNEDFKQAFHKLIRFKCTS
T1 sequence (P28221 whole entry): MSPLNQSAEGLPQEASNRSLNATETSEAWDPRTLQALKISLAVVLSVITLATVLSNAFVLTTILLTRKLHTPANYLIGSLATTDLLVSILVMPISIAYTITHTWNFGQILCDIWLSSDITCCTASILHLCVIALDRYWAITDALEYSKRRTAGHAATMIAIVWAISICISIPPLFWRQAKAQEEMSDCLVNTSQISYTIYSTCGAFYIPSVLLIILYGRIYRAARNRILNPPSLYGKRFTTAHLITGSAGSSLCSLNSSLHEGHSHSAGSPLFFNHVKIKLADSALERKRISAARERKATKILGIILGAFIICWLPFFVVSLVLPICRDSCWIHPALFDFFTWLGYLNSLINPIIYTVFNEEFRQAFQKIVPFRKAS

SMILES | Efficacy [1] [%] | IC50 [2] [nM] | IC50 [3] [nM] | Selectivity [4] | EC50 [5] [nM] | IC50 [6] [nM] | IC50 [7] [nM]
COC[C@H](NC1CCN(CCCc2c[nH]c3ccc(-n4cnnc4)cc23)CC1)c1ccccc1 | 93 | 3 | 210 | 70 | 0.9 |  | 
OCCC(NC1CCN(CCCc2c[nH]c3ccc(-n4cnnc4)cc23)CC1)c1ccccc1 (stereo not given) | 100 | 5.5 | 150 | 27 | 5.1 |  | 
C[C@@H](NC1CCN(CCCc2c[nH]c3ccc(-n4cnnc4)cc23)CC1)C(=O)Nc1ccccc1 | 61 | 7.6 | 85 | 11 | 15 |  | 
CS(=O)(=O)NC[C@H](NC1CCN(CCCc2c[nH]c3ccc(-n4cnnc4)cc23)CC1)c1ccccc1 |  | 15 | 78 | 5.2 |  |  | 
OC[C@@H](NC1CCN(CCCc2c[nH]c3ccc(-n4cnnc4)cc23)CC1)c1ccccc1 | 67 | 3.5 | 160 | 46 | 2.6 |  | 
CC(=O)Nc1ccc(CNC2CCN(CCCc3c[nH]c4ccc(-n5cnnc5)cc34)CC2)cc1 | 75 |  |  | 15 | 5 | 3 | 45
CC#CCN(C)C1CCN(CCCc2c[nH]c3ccc(-n4cnnc4)cc23)CC1 |  | 9.8 | 81 | 8.3 |  |  | 
CC(NC1CCN(CCCc2c[nH]c3ccc(-n4cnnc4)cc23)CC1)c1ccc(F)cc1 (stereo not given) | 99 | 1.9 | 230 | 120 | 0.5 |  | 
O[C@@H]1Cc2ccccc2[C@H]1NC1CCN(CCCc2c[nH]c3ccc(-n4cnnc4)cc23)CC1 | 75 |  |  | 32 | 13 | 6.6 | 210
C[C@H](Cc1ccccc1)NC1CCN(CCCc2c[nH]c3ccc(-n4cnnc4)cc23)CC1 | 71 | 5.5 | 170 | 31 | 6.8 |  | 
CC(CO)(NC1CCN(CCCc2c[nH]c3ccc(-n4cnnc4)cc23)CC1)c1ccccc1 (stereo not given) | 59 | 5.2 | 98 | 19 | 3.4 |  | 
c1ccc2c(c1)CCC2NCC1CCN(CCCc2c[nH]c3ccc(-n4cnnc4)cc23)CC1 (stereo not given) | 78 |  |  | 23 | 1.3 | 1.1 | 25
C[C@@H](NC1CCN(CCCc2c[nH]c3ccc(-n4cnnc4)cc23)CC1)[C@H](O)c1ccccc1 | 76 | 11 | 200 | 18 | 15 |  | 
c1ccc2c(c1)CCC2NC1CCN(CCCc2c[nH]c3ccc(-n4cnnc4)cc23)CC1 (stereo not given) | 68 |  |  | 31 | 25 | 8.9 | 280
c1ccc(CNC2CCN(CCCc3c[nH]c4ccc(-n5cnnc5)cc34)CC2)cc1 | 76 |  |  | 26 | 7.6 | 4.6 | 120
CC(=O)Nc1ccc(CN(C)CC2CCN(CCCc3c[nH]c4ccc(-n5cnnc5)cc34)CC2)cc1 | 94 |  |  | 40 | 2.8 | 0.6 | 24
CC(C)=CCN(C)C1CCN(CCCc2c[nH]c3ccc(-n4cnnc4)cc23)CC1 | 115 |  |  | 82 | 1.8 | 0.5 | 41
OC[C@H](Cc1ccccc1)NC1CCN(CCCc2c[nH]c3ccc(-n4cnnc4)cc23)CC1 | 76 | 2.1 | 140 | 67 | 3.6 |  | 
CN(Cc1cccs1)C1CCN(CCCc2c[nH]c3ccc(-n4cnnc4)cc23)CC1 | 81 |  |  | 33 | 3.5 | 4.3 | 140

Next, values leading:

Efficacy [1] [%] | IC50 [2] [nM] | IC50 [3] [nM] | Selectivity [4] | EC50 [5] [nM] | IC50 [6] [nM] | IC50 [7] [nM] | SMILES
74 | 8.3 | 100 | 12 | 14 |  |  | OC[C@@H](Cc1ccccc1)NC1CCN(CCCc2c[nH]c3ccc(-n4cnnc4)cc23)CC1
 | 12 | 210 | 18 |  |  |  | C[C@@H](NC1CCN(CCCc2c[nH]c3ccc(-n4cnnc4)cc23)CC1)[C@@H](O)c1ccccc1
76 | 0.6 | 95 | 160 | 12 |  |  | C[C@H](NC1CCN(CCCc2c[nH]c3ccc(-n4cnnc4)cc23)CC1)c1ccccc1
87 |  |  | 25 | 8.9 | 8.1 | 200 | CN(Cc1ccoc1)C1CCN(CCCc2c[nH]c3ccc(-n4cnnc4)cc23)CC1
74 |  |  | 140 | 0.8 | 0.7 | 100 | OC[C@H](NC1CCN(CCCc2c[nH]c3ccc(-n4ccnc4)cc23)CC1)c1ccccc1
80 |  |  | 5.8 | 13 | 24 | 140 | c1cc(CNC2CCN(CCCc3c[nH]c4ccc(-n5cnnc5)cc34)CC2)ccn1
81 |  |  | 20 | 30 | 7.6 | 150 | C[C@H](O)[C@H](NC1CCN(CCCc2c[nH]c3ccc(-n4cnnc4)cc23)CC1)c1ccccc1
72 |  |  | 62 | 2.2 | 1.2 | 74 | Oc1nc2ccccc2n1C1CCN(CCCc2c[nH]c3ccc(-n4cnnc4)cc23)CC1
82 | 4.5 | 210 | 47 | 10 |  |  | CN(C1CCN(CCCc2c[nH]c3ccc(-n4cnnc4)cc23)CC1)[C@@H](CO)c1ccccc1
 | 4.3 | 71 | 17 |  |  |  | CN(C1CCN(CCCc2c[nH]c3ccc(-n4cnnc4)cc23)CC1)[C@H](CO)c1ccccc1
73 | 4.7 | 120 | 26 | 9.3 |  |  | NC(=O)OC[C@H](NC1CCN(CCCc2c[nH]c3ccc(-n4cnnc4)cc23)CC1)c1ccccc1
93 |  |  | 23 | 4.2 | 1.5 | 35 | CN(Cc1ccsc1)C1CCN(CCCc2c[nH]c3ccc(-n4cnnc4)cc23)CC1
65 |  |  | 220 | 4.7 | 1.9 | 410 | c1ccc(C2CCCCN2C2CCN(CCCc3c[nH]c4ccc(-n5cnnc5)cc34)CC2)cc1 (stereo not given)
76 |  |  | 57 | 32 | 23 | 1300 | OC[C@H](NC1CCN(CCCc2c[nH]c3ccc(Cn4cncn4)cc23)CC1)c1ccccc1
83 |  |  | 73 | 6 | 6.3 | 460 | O=C1N[C@@H](Cc2ccc3[nH]cc(CCCN4CCC(N[C@@H](CO)c5ccccc5)CC4)c3c2)CO1
89 |  |  | 240 | 8.9 | 5 | 1200 | COC[C@H](NC1CCN(CCCc2c[nH]c3ccc(Cn4cncn4)cc23)CC1)c1ccc(F)cc1
 | 29 | 350 | 12 |  |  |  | CC(=O)Nc1ccc([C@@H](C)NC2CCN(CCCc3c[nH]c4ccc(-n5cnnc5)cc34)CC2)cc1
